As a reminder, the Cmax is the peak of the concentration-time curve. Broadly, the IC50 is the concentration that gives 50% inhibition. One may read the Tmax as the time from dosing to the highest level. One may read the clearance as the rate of elimination divided by the concentration.

Data set [1] in a line: Oral bioavailability in C57BL/6 mouse at 5 mg/kg. The format is ADME, organism-based. To be noted: in vivo. The gist of the method:
(§1)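 Female C57BL/6 mice, single oral dose of 5 mg/kg in 0.5% methyl cellulose + 0.2% Tween 80 (w/w). Bioavailability is calculated against the 1 mg/kg IV arm.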

Data set [2] can be described thus: Cmax in C57BL/6 mouse at 5 mg/kg, po. On the set-up: route oral, dose 5 mg/kg. The following applies: in vivo. It counts as ADME, organism-based. The gist of the method:
as §1

Data set [3] concerns MV4-11. Kind of data set: Suppression of MEIS1 gene expression in human MV4-11 cells at 30 nM measured after 24 hrs by qRT-PCR analysis. It counts as functional, cell-based. A general note: Real-time PCR tracks product formation cycle by cycle.
The nature of data set [4]: Toxicity in SCID mouse xenografted with human MV4-11 cells assessed as change weight loss at 100 mg/kg, po administered daily for 26 days. The format is organism-based. To be noted: in vivo, 624 h, time 26 day. An outline of the steps: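 Female C.B-17 SCID mice bearing subcutaneous MV4;11 flank tumors (5×10^6 cells with Matrigel 1:1), treated once tumors averaged about 100 mm3. Dosed 100 mg/kg daily by oral gavage for 26 days in 0.5% MC + 0.2% Tween 80 vehicle. Body weight measured daily.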
For orientation: A xenograft is tissue or cells of one species grown in another, often human tumour cells in immunodeficient mice.

A short description of data set [5]: Anti-proliferative activity against human OCI-AML-4 cells harboring MLL-ENL fusion protein assessed as cell growth inhibition measured after 4 days by Cell Titre Glo Luminescent Cell viability assay. The following applies: OCI-AML-4, 96 h. The format is functional, cell-based. An outline of the steps: (§2)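 Leukemia lines plated in triplicate in RPMI 1640 at 37 °C, 5% CO2. 9-point dose response from 10 μM top concentration with 1:3 serial dilutions, 0.1% DMSO final; DMSO vehicle control column. Cellular ATP read by CellTiter-Glo at day 0 and after 4 days. Averages from three independent experiments.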

For the next data set, the system named is KOPN-8. As to the kind of experiment: Anti-proliferative activity against human KOPN-8 cells harboring MLL/ENL fusion protein assessed as cell growth inhibition measured after 4 days by Cell Titre Glo Luminescent Cell viability assay. It counts as functional, cell-based. The following applies: KOPN-8, 96 h. The gist of the method: as §2
Data set [6] can be described thus: Volume of distribution at steady state in C57BL/6 mouse at 1 mg/kg, iv. To be noted: in vivo, read-out: Vdss. It counts as ADME, organism-based. The gist of the method: (§3)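 Female C57BL/6 mice, single IV dose of 1 mg/kg given as a solution in 10% NMP, 10% Solutol HS15 and 80% saline. Parameters come from the plasma concentration–time profile.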
The subject of another data set is RS4-11. Kind of data set: Anti-proliferative activity against human RS4-11 cells harboring MLL/AF4 fusion protein assessed as cell growth inhibition measured after 4 days by Cell Titre Glo Luminescent Cell viability assay. It counts as functional, cell-based. To be noted: RS4-11, 96 h. An outline of the steps: as §2
Data set [7] in a line: Tmax in C57BL/6 mouse at 5 mg/kg, po. The format is ADME, organism-based. To be noted: in vivo. An outline of the steps: as §1
The target of data set [8] is T1, Menin (Homo sapiens) (UniProt O00255).
T1 sequence (whole entry): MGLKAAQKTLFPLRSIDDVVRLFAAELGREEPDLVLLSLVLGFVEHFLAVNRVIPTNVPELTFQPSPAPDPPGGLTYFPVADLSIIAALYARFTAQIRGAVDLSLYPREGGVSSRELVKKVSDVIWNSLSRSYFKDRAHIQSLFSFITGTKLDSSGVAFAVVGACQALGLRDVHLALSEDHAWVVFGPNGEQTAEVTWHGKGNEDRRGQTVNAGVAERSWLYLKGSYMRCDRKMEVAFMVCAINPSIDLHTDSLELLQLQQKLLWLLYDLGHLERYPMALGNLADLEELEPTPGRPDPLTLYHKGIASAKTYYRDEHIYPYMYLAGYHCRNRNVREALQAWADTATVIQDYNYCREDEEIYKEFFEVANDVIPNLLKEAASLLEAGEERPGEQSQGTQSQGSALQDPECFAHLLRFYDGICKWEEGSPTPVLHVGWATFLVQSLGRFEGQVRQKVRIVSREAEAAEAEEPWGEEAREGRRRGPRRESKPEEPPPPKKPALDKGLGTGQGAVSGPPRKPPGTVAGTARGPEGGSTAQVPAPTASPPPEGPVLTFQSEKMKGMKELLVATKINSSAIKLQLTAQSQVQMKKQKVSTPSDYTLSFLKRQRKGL
Kind of data set: Binding affinity to recombinant human menin protein assessed as covalent complex formation measured after overnight incubation by LC/MS analysis. Also noted: concentration or dose not given beside the values.

A short description of data set [9]: Clearance in C57BL/6 mouse at 1 mg/kg, iv. The format is ADME, organism-based. To be noted: in vivo. The gist of the method:
as §3

Data set [10] is described as follows: Toxicity in SCID mouse xenografted with human MV4-11 cells assessed as change weight loss at 300 mg/kg, po qd administered daily for 15 days. It counts as organism-based. The following applies: in vivo, 360 h, time 15 day. The gist of the method:
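Female C.B-17 SCID mice, 5–6 weeks old, implanted subcutaneously in the right flank with 5×10^6 MV4;11 cells in 1:1 Matrigel. Randomized at about 200 mm3. Dosed 300 mg/kg by oral gavage once daily for 15 days in 0.5% MC (400 cP) + 0.2% Tween 80 at 10 mL/kg. Body weight measured daily; caliper volume (0.5×W×W×L) three times weekly.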

Data set [11] has as its system MV4-11. Kind of data set: Anti-proliferative activity against human MV4-11 cells harboring MLL/AF4 fusion protein assessed as cell growth inhibition measured after 4 days by Cell Titre Glo Luminescent Cell viability assay. It counts as functional, cell-based. To be noted: MV4-11, 96 h.
Data set [12] in a line: Toxicity in NCG mouse xenografted with luciferase-tagged MV4-11 cells assessed as change in body weight at 150 mg/kg, po administered daily for 4 days measured after 48 hrs. It counts as organism-based. The following applies: in vivo, 96 h, time 4 day. An outline of the steps: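 Female NCG mice, 5–6 weeks old, given 5×10^6 luciferase-tagged MV4;11 cells IV via tail vein. Randomized at log-phase disease (day 27). Dosed 150 mg/kg oral gavage daily for 4 days in MC/Tween 80 vehicle. Read-outs 48 h after the last dose, five mice per group, mean ± SEM: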

Data set [13] concerns the target T1, Menin (Homo sapiens). As to the kind of experiment: Binding affinity to recombinant human menin protein assessed as covalent complex formation incubated for 10 mins by LC/MS analysis. On the set-up: concentration or dose not given beside the values.

Active and inactive are the calls of the source. No cut-off for these calls is given here.

For `C=CC(=O)N1C[C@@H]2C[C@H]1CN2S(=O)(=O)c1ccc(N2CC(CN3CCC([C@@](CN4CCC4)(c4cccc(F)c4)[C@H]4CCC[C@@H]4NC(=O)OC)CC3)(OC)C2)cc1`, the F in data set [1] is 49.4%. Moreover, the Cmax in data set [2] is 4150 ng/mL. Moreover, the inhibition result in the data set with MV4-11 [3] is “Active”. Moreover, the Activity entry in data set [4] was “Non-Toxic”; on Menin (Homo sapiens) [8] it was 100%; in data set [10], “Non-Toxic”; in data set [12], “Non-Toxic”; on Menin (Homo sapiens) [13], 27%. Besides, the IC50 came out at 3 nM in data set [5], 110 nM in the data set with KOPN-8, 1000 nM with RS4-11 and 10.3 nM in the data set on MV4-11 [11]. Also, in [6], the Vd turned out to be 0.33 L/kg. In addition, the Tmax in data set [7] stood at 2 h. Also, the clearance in data set [9] was 0.945 mL/min/kg.
